Measured values from different studies.
Each line is one published result; the experiments were not run side by side.
Target: Cyclin-dependent kinase 11B (CDK11B, Homo sapiens, UniProt P21127)
Method: competition with immobilised ligand

Structure (SMILES)	assay	setting	remaining binding [%]
Cc1c(NC(=O)c2cc(C(N)=O)nc3cc(F)ccc23)c(C(F)(F)F)nn1Cc1ccc(C#N)cc1	cell-free assay	1 µM	94
COc1ccnn2ncc(-c3ccnc(N(C)C)n3)c12	binding	1 µM	100
O=C(NCCCN1CCOCC1)c1ccc(Nc2ncc(Cl)c(-c3ccc(Cl)s3)n2)cc1	binding	1 µM	33
CN(C)c1nccc(-c2cnn3ncccc23)n1	binding	1 µM	100
CC1=C(C#N)C(c2ccc3c(c2)c(NC(=O)c2ccccc2C)nn3C)C(C#N)=C(C)N1	cell-free assay	1 µM	100
CN(CCCC(F)(F)F)c1nccc(-c2cnn3ncccc23)n1	binding	1 µM	94
COc1ncc2cc3ccccc3nc2c1C#N	cell-free assay	5 µM	100
COc1cnc(Nc2cccc(S(N)(=O)=O)c2)nc1N1CCN(c2ccccc2)C(=O)C1	binding	1 µM	100
Cc1cnc(Nc2ccc(C(=O)N3CCC(N4CCCC4)CC3)cc2)nc1-c1cc2ccccc2s1	binding	1 µM	100
C=CC(=O)N1CCC(C(=O)NCC(=O)N2CCN(c3nc(-c4cnc(N)nc4C(F)F)nc(N4CCOCC4)n3)CC2)CC1	binding	1 µM	100
CN(c1ccnc(CNc2nc(Nc3ccc4c(c3)CC(=O)N4)ncc2C(F)(F)F)n1)S(C)(=O)=O	cell-free assay	1 µM	91
N[C@@H]1CCN(c2nccc(-c3cnn4ncccc34)n2)C1	binding	1 µM	100
C[C@@H](c1ccc(-n2cnc3c(N)ncnc32)cc1)N1CCc2nn(C)c(Cc3ccccc3)c2C1=O	binding	0.1 µM	86
CN(C)C(=O)Cn1cc(-c2nc([C@@](C)(c3ccc(-c4cnc(N)nc4)cc3)C3CC3)no2)cn1	cell-free assay	1 µM	79
C[C@@H]1CCN(c2nccc(-c3cnn4ncccc34)n2)C1	binding	1 µM	97
O=C(Nc1c[nH]nc1C(=O)NC1CCNCC1)c1cc(F)cc(F)c1	binding	1 µM	86
CCN1CCN(Cc2ccc(C(=O)Nc3ccc(C)c(Oc4ccc5c(c4)CC(=O)N5)c3)cc2C(F)(F)F)CC1	binding	1 µM	100
CSc1cccnc1N1CCN(Cc2nc3ccccc3[nH]2)CC1	cell-free assay	1 µM	100
c1cnn2ncc(-c3ccnc(N4CCC45COC5)n3)c2c1	binding	1 µM	91
O=C(c1ccc(Nc2ncc(Cl)c(-c3ccc(Cl)s3)n2)cc1)N1CCC(N2CCCC2)CC1	binding	1 µM	46
CNCc1ccccc1-c1csc([C@H](C)Nc2nc(C)nc3cc(OC)c(OC)cc23)c1	cell-free assay	1 µM	100
